Assay results of several laboratories.
Protocols differ between the studies behind these lines.
Target: NUAK family SNF1-like kinase 1 (NUAK1, Homo sapiens, UniProt O60285)
One construct used (O60285 1-661): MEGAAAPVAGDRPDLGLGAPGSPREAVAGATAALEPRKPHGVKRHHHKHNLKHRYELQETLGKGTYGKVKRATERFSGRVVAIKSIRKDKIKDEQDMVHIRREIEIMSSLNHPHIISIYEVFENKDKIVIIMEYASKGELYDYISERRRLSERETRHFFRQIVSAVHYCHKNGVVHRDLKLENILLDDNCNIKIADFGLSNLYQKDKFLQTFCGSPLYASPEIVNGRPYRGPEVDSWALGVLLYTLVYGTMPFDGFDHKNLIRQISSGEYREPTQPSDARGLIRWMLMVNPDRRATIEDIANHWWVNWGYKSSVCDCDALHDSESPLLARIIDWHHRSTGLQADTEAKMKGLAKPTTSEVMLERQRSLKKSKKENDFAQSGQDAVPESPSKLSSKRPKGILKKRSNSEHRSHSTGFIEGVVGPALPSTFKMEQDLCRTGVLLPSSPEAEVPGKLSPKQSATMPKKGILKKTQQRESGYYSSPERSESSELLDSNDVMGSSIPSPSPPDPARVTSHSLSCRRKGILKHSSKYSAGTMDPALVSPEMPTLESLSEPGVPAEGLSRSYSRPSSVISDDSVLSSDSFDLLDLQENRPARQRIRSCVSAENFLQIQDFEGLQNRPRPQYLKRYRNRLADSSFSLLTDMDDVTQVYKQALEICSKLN

C[C@H]1CC[C@H](n2c3cnccc3c3cnc(Nc4ccc5c(n4)CCN(C(=O)CO)C5)nc32)CC1 — remaining signal (cell-free assay; 1 µM): 72%
CC(C)S(=O)(=O)c1ccc2nccc(Nc3ccc4sc(C5CCCC5)nc4c3)c2c1 — activity vs control (enzyme activity, inhibitor; 1 µM): 108%
C#Cc1cc(-c2cc(Nc3nc(N[C@@H](C)c4ccc(F)cn4)ncc3Cl)n[nH]2)ccc1C=O — inhibition (enzyme activity, inhibitor; 0.2 µM): 17.1%
C=CC(=O)N1CCC[C@@H](n2nc(-c3ccc(Oc4ccccc4)cc3)c3c(N)ncnc32)C1 — inhibition (enzyme activity, inhibitor; 1 µM): 10%
C1=C/COCc2cc(ccc2OCCN2CCCC2)Nc2nccc(n2)-c2cccc(c2)COC/1 — remaining signal (cell-free assay; 0.1 µM): 39%
C=CC(=O)N1CCC([C@@H]2CCNc3c(C(N)=O)c(-c4ccc(Oc5ccccc5)cc4)nn32)CC1 — inhibition (enzyme activity, inhibitor; 1 µM): 2%
CCCCC(=O)Nc1ccc(-c2ccc3ncn(CCC)c(=O)c3c2)cn1 — remaining binding (binding, competition with immobilised ligand; 0.5 µM): 73%
COc1ccc2[nH]c3c4[nH]c5ccc(OC)cc5c4c4c(c3c2c1)C(=O)NC4=O — remaining binding (binding; 1 µM): 25%
